# In ChEMBL document CHEMBL1132915:
# Tests used:
# [1] = molecular target: Xaa-Pro dipeptidase (Alteromonas sp.) (UniProt Q44238); assay: Kinetic constant Kcat from initial velocity assay against Organophosphorus acid anhydrolase from Alteromonas sp. JD6.5
# How it was run: (§1)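 Recombinant OPAA expressed in E. coli XL1 (plasmid pTCJS4), then ammonium sulfate and Q-Sepharose purification. Continuous plate assay at 25 °C with 1 μg enzyme in 50 mM bis-Tris propane pH 8.5, 100 mM NaCl, 0.1 mM MnCl2. Phenyl-containing and diisopropyl substrates had 5% methanol, diphenyl substrate 20%. p-Nitrophenol release was read at 400 nm (ε 17,000 M⁻¹ cm⁻¹). Rates were fitted to v = kcat·E·A/(Km + A).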
# [2] = molecular target: Xaa-Pro dipeptidase (Alteromonas sp.) (UniProt Q44238); assay: Ratio of kinetic constant Kcat to Km from initial velocity assay against OPAA from Alteromonas sp. JD6.5; how it was run: as §1
# [3] = molecular target: Xaa-Pro dipeptidase (Alteromonas sp.) (UniProt Q44238); assay: Ratio of kinetic constant K1 to K2 from progress curves against OPAA from Alteromonas sp. JD6.5
# How it was run: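 Time-course assays at 25 °C in a cuvette spectrophotometer, started by adding enzyme to 3.0 mL of 50 mM bis-Tris propane pH 8.5, 100 mM NaCl, 0.1 mM MnCl2, without methanol. Complete hydrolysis was followed at 400 nm. Traces were fitted to single or double exponential equations to give rate constants for the two enantiomers, and their ratio was taken.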
# [4] = molecular target: Xaa-Pro dipeptidase (Alteromonas sp.) (UniProt Q44238); assay: Ratio of kinetic constant Kcat to Km Sp and Kcat to Km Rp from initial velocity assay against OPAA from Alteromonas sp. JD6.5; how it was run: as §1
# [5] = system: CC(C)O[P@@](=O)(Oc1ccccc1)Oc1ccc([N+](=O)[O-])cc1; assay: (§2) Kinetic constant Km from initial velocity assay against Organophosphorus acid anhydrolase from Alteromonas sp. JD6.5; how it was run: as §1
# [6] = system: COP(=O)(OC)Oc1ccc([N+](=O)[O-])cc1; assay: as §2; how it was run: as §1
# [7] = system: CO[P@](=O)(Oc1ccccc1)Oc1ccc([N+](=O)[O-])cc1; assay: as §2; how it was run: as §1
# [8] = system: CC(C)O[P@](=O)(Oc1ccccc1)Oc1ccc([N+](=O)[O-])cc1; assay: as §2; how it was run: as §1
# [9] = system: CCO[P@@](=O)(Oc1ccccc1)Oc1ccc([N+](=O)[O-])cc1; assay: as §2; how it was run: as §1
# [10] = system: CCOP(=O)(OCC)Oc1ccc([N+](=O)[O-])cc1; assay: as §2; how it was run: as §1
# [11] = system: CO[P@@](=O)(Oc1ccc([N+](=O)[O-])cc1)OC(C)C; assay: as §2; how it was run: as §1
# [12] = system: CCO[P@](=O)(OC)Oc1ccc([N+](=O)[O-])cc1; assay: as §2; how it was run: as §1
# [13] = system: CO[P@](=O)(Oc1ccc([N+](=O)[O-])cc1)OC(C)C; assay: as §2; how it was run: as §1
# [14] = system: CO[P@@](=O)(Oc1ccccc1)Oc1ccc([N+](=O)[O-])cc1; assay: as §2; how it was run: as §1
# [15] = system: CCO[P@@](=O)(OC)Oc1ccc([N+](=O)[O-])cc1; assay: as §2; how it was run: as §1
# [16] = system: CCO[P@](=O)(Oc1ccccc1)Oc1ccc([N+](=O)[O-])cc1; assay: as §2; how it was run: as §1
# [17] = system: O=[N+]([O-])c1ccc(OP(=O)(Oc2ccccc2)Oc2ccccc2)cc1; assay: as §2; how it was run: as §1
# [18] = molecular target: Xaa-Pro dipeptidase (Alteromonas sp.) (UniProt Q44238); assay: Ratio of kinetic constant Kcat to Km by linear fit to data against OPAA from Alteromonas sp. JD6.5
# How it was run: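 kcat/Km was taken from a linear fit to initial-rate data. Continuous 400 nm p-nitrophenol assay at 25 °C with 1 μg recombinant OPAA (E. coli XL1/pTCJS4). Buffer was 50 mM bis-Tris propane pH 8.5, 100 mM NaCl, 0.1 mM MnCl2, plus 5–20% methanol depending on substrate.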
# [19] = molecular target: Xaa-Pro dipeptidase (Alteromonas sp.) (UniProt Q44238); assay: Kinetic constant Kcat from initial velocity assay (at 7.6 mM substrate) against Organophosphorus acid anhydrolase from Alteromonas sp. JD6.5
# How it was run: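 Initial-rate assay at a single substrate concentration of 7.6 mM. Used 1 μg purified recombinant OPAA (E. coli XL1/pTCJS4) at 25 °C in 50 mM bis-Tris propane pH 8.5, 100 mM NaCl, 0.1 mM MnCl2, with methanol cosolvent as needed. Hydrolysis was followed at 400 nm as p-nitrophenol (ε 17,000 M⁻¹ cm⁻¹).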
# Sequence of Xaa-Pro dipeptidase (Alteromonas sp.) (UniProt Q44238) (Q44238 whole entry, looked up): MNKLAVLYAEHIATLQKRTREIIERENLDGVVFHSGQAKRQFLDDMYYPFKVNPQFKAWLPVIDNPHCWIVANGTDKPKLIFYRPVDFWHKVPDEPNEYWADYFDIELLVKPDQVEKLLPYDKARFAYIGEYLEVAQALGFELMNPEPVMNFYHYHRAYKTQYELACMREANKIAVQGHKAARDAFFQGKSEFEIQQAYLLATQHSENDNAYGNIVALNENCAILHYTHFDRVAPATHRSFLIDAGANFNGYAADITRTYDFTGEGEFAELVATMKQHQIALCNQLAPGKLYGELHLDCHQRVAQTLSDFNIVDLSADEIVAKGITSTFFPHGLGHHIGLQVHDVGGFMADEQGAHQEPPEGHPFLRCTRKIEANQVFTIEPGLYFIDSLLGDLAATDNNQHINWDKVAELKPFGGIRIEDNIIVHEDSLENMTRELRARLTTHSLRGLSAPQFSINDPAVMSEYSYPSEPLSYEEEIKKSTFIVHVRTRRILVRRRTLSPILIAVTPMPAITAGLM
compound,measurement,setting,value
CO[P@](=O)(Oc1ccccc1)Oc1ccc([N+](=O)[O-])cc1,k cat,[1],1.8 s⁻¹
same,k cat/Km,[2],2340 M⁻¹ s⁻¹
same,Ratio,[3],14.5
same,Ratio,[4],4
Xaa-Pro dipeptidase (Alteromonas sp.) (from UniProt Q44238),Km,[5],1.3 mM
same,Km,[6],9.5 mM
same,Km,[7],0.8 mM
same,Km,[8],0.3 mM
same,Km,[9],2 mM
same,Km,[10],> 7.6 mM
same,Km,[11],19 mM
same,Km,[12],14 mM
same,Km,[13],12 mM
same,Km,[14],4 mM
same,Km,[15],8.3 mM
same,Km,[16],0.6 mM
same,Km,[17],0.2 mM
CCO[P@](=O)(Oc1ccccc1)Oc1ccc([N+](=O)[O-])cc1,k cat,[1],0.2 s⁻¹
same,k cat/Km,[2],300 M⁻¹ s⁻¹
same,Ratio,[3],2.8
same,Ratio,[4],< 3
CCO[P@@](=O)(Oc1ccccc1)Oc1ccc([N+](=O)[O-])cc1,k cat,[1],0.7 s⁻¹
same,k cat/Km,[2],360 M⁻¹ s⁻¹
O=[N+]([O-])c1ccc(OP(=O)(Oc2ccccc2)Oc2ccccc2)cc1,k cat,[1],0.1 s⁻¹
same,k cat/Km,[2],530 M⁻¹ s⁻¹
CCOP(=O)(OCC)Oc1ccc([N+](=O)[O-])cc1,k cat/Km,[18],280 M⁻¹ s⁻¹
same,k cat,[19],1.8 s⁻¹
CC(C)O[P@](=O)(Oc1ccccc1)Oc1ccc([N+](=O)[O-])cc1,k cat,[1],0.1 s⁻¹
same,k cat/Km,[2],240 M⁻¹ s⁻¹
same,Ratio,[3],3.5
same,Ratio,[4],< 3
COP(=O)(OC)Oc1ccc([N+](=O)[O-])cc1,k cat,[1],1.4 s⁻¹
same,k cat/Km,[2],140 M⁻¹ s⁻¹
CO[P@](=O)(Oc1ccc([N+](=O)[O-])cc1)OC(C)C,k cat,[1],54 s⁻¹
same,k cat/Km,[2],4510 M⁻¹ s⁻¹
CO[P@@](=O)(Oc1ccccc1)Oc1ccc([N+](=O)[O-])cc1,k cat,[1],40 s⁻¹
same,k cat/Km,[2],9990 M⁻¹ s⁻¹
CCO[P@](=O)(OC)Oc1ccc([N+](=O)[O-])cc1,k cat,[1],47 s⁻¹
same,k cat/Km,[2],3250 M⁻¹ s⁻¹
CCO[P@@](=O)(OC)Oc1ccc([N+](=O)[O-])cc1,k cat,[1],0.8 s⁻¹
same,k cat/Km,[2],90 M⁻¹ s⁻¹
same,Ratio,[3],112
same,Ratio,[4],36
CC(C)O[P@@](=O)(Oc1ccccc1)Oc1ccc([N+](=O)[O-])cc1,k cat,[1],0.2 s⁻¹
same,k cat/Km,[2],150 M⁻¹ s⁻¹
CO[P@@](=O)(Oc1ccc([N+](=O)[O-])cc1)OC(C)C,k cat,[1],3.6 s⁻¹
same,k cat/Km,[2],190 M⁻¹ s⁻¹
same,Ratio,[3],100
same,Ratio,[4],23
